In brackets after ≈: the same amount, converted by molar mass.
Tests used:
Format in all cases: functional
[1] = test system: Bacillus cereus; test: Antibacterial activity against Bacillus cereus MTCC 430 assessed as zone of inhibition at 100 uL after 24 hrs by agar well-diffusion method
Procedure, shortened: (§1)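 Mueller-Hinton agar plates swabbed with a bacterial suspension adjusted to 1.5×10^8 CFU/ml. Each 5 mm well received 100 µl of compound, and plates were incubated at 37°C for 24 h. Chloramphenicol (30 mcg) was the positive control and DMSO the negative control. Inhibition zones around wells were measured manually, in triplicate.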

[2] = test system: Salmonella enterica; test: Antibacterial activity against Salmonella enterica MTCC 735 assessed as zone of inhibition at 100 uL after 24 hrs by agar well-diffusion method
[3] = test system: Escherichia coli; test: Antibacterial activity against Escherichia coli MTCC 730 assessed as zone of inhibition at 100 uL after 24 hrs by agar well-diffusion method; procedure, shortened: as §1
[4] = test system: Bacillus cereus; test: Antibacterial activity against Bacillus cereus MTCC 430 after 18 hrs by TTC staining based broth microdilution method; settings: MTCC 430, 18 h
Procedure, shortened: (§2)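 Broth microdilution in Mueller-Hinton broth. 50 µl of inoculum from a 0.5 McFarland suspension was added to 50 µl of compound, giving final concentrations of 0.024–400 mg/ml in DMSO. Sealed plates were incubated at 37°C for 18 h, then 50 µl of 0.5% TTC was added for 1 h in the dark. MIC was the lowest concentration with no visible growth (well stays clear). Triplicate; mean ± SD.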

[5] = test system: Klebsiella pneumoniae; test: Antibacterial activity against Klebsiella pneumoniae MTCC 109 assessed as zone of inhibition at 100 uL after 24 hrs by agar well-diffusion method; procedure, shortened: as §1
[6] = test system: Streptococcus pyogenes; test: Antibacterial activity against Streptococcus pyogenes MTCC 1925 assessed as zone of inhibition at 100 uL after 24 hrs by agar well-diffusion method; procedure, shortened: as §1
[7] = test system: Klebsiella pneumoniae; test: Antibacterial activity against Klebsiella pneumoniae MTCC 109 after 18 hrs by TTC staining based broth microdilution method; settings: MTCC 109, 18 h; procedure, shortened: as §2

Row | Compound | inhibition zone (IZ) [1] [mm] | inhibition zone (IZ) [2] [mm] | inhibition zone (IZ) [3] [mm] | MIC [4] [µg/mL] | inhibition zone (IZ) [5] [mm] | inhibition zone (IZ) [6] [mm] | MIC [7] [µg/mL]
1 | O=c1oc2ccccc2c(O)c1C(c1ccccc1)c1c(O)c2ccccc2oc1=O | 20 | 10 | 17 | 190 (≈ 461 µM) | 21 | 23 | 190 (≈ 461 µM)
2 | Cc1[nH][nH]c(=O)c1C(c1ccccc1[N+](=O)[O-])C1C(=O)NC(=O)NC1=O (stereo not given) | 14 | 10 | 11 | 6250 (≈ 17400 µM) | 13 | 12 | 3120 (≈ 8680 µM)
3 | CC1(C)CC(=O)C(C(C2=C(O)CC(C)(C)CC2=O)c2ccc(Cl)cc2)=C(O)C1 | 0 | 0 | 0 |  | 0 | 0 | 
4 | CN(C)c1ccc(C(C2=C(O)CC(C)(C)CC2=O)C2=C(O)CC(C)(C)CC2=O)cc1 | 0 | 0 | 0 |  | 0 | 0 | 
5 | O=c1oc2ccccc2c(O)c1C(c1ccc(Cl)cc1)c1c(O)c2ccccc2oc1=O | 19 | 10 | 23 | 390 (≈ 873 µM) | 25 | 24 | 190 (≈ 425 µM)
6 | COc1cc(C(C2=C(O)CC(C)(C)CC2=O)C2=C(O)CC(C)(C)CC2=O)cc(OC)c1OC | 0 | 0 | 0 |  | 0 | 0 | 
7 | CC1(C)CC(=O)C(C(C2=C(O)CC(C)(C)CC2=O)c2ccccc2)=C(O)C1 | 0 | 0 | 0 |  | 0 | 0 | 
8 | O=c1oc2ccccc2c(O)c1C(c1ccco1)c1c(O)c2ccccc2oc1=O | 14 | 11 | 15 | 3120 (≈ 7750 µM) | 17 | 18 | 780 (≈ 1940 µM)
9 | CCOc1ccc(C(C2=C(O)CC(C)(C)CC2=O)C2=C(O)CC(C)(C)CC2=O)cc1 | 0 | 0 | 0 |  | 0 | 0 | 
10 | COc1ccc(C(c2c(C)[nH][nH]c2=O)C2C(=O)NC(=O)NC2=O)cc1OC (stereo not given) | 15 | 10 | 16 | 780 (≈ 2080 µM) | 21 | 17 | 390 (≈ 1040 µM)
11 | COc1ccc(C(C2=C(O)CC(C)(C)CC2=O)C2=C(O)CC(C)(C)CC2=O)cc1OC | 0 | 0 | 0 |  | 0 | 0 | 
12 | CC1(C)CC(=O)C(C(C2=C(O)CC(C)(C)CC2=O)c2ccc([N+](=O)[O-])cc2)=C(O)C1 | 15 | 0 | 0 |  | 14 | 0 | 
13 | CC1(C)CC(=O)C(C(C2=C(O)CC(C)(C)CC2=O)c2ccc(Br)cc2)=C(O)C1 | 11 | 0 | 11 |  | 11 | 10 | 
14 | CC1(C)CC(=O)C(C(C2=C(O)CC(C)(C)CC2=O)c2cccc(F)c2)=C(O)C1 | 0 | 0 | 0 |  | 0 | 0 | 
15 | Cc1ccc(C(C2=C(O)CC(C)(C)CC2=O)C2=C(O)CC(C)(C)CC2=O)cc1 | 0 | 0 | 0 |  | 0 | 0 | 
16 | CCC(C1=C(O)CC(C)(C)CC1=O)C1=C(O)CC(C)(C)CC1=O | 0 | 0 | 0 |  | 0 | 0 | 

Reference: ChEMBL document CHEMBL4152354, “A reusable magnetic nickel nanoparticle based catalyst for the aqueous synthesis of diverse heterocycles and their evaluation as potential anti-bacterial agent” (2018)
